Experiments:
[1] = target: Cruzipain (Trypanosoma cruzi) (UniProt P25779); assay: Inhibition of Trypanosoma cruzi cruzain at 100 uM using Z-Phe-Arg-aminomethylcoumarin as substrate measured after 5 mins by spectrofluorimetry
Outline: (§1)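 Recombinant cruzain (0.5 nM, MMTS-protected, anion-exchange purified) in 0.1 M sodium acetate pH 5.5 with 0.1 mM beta-mercaptoethanol and 2.5 uM Z-FR-AMC, read fluorimetrically over 5 min; activity from initial rate versus DMSO control. Triton X-100 0.01% standard; detergent-sensitivity tests used 0.01% vs 0.1%. Run with and without 10 min pre-incubation; two independent experiments in triplicate; E64 100 uM positive control.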

[2] = (§2) Cytotoxicity against mouse J774 cells assessed as cell viability at 10 uM measured after 24 hrs by MTT assay; assay type: cell-based; conditions: J774 cells, read-out: Activity
Outline: (§3)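 J774 macrophages seeded in RPMI-1640 with 10% FBS for 16 hours, exposed 24 h at 37 °C to compound (10–100 umol/L range) in 0.01% DMSO vehicle; MTT (5 mg/mL) 4 h, formazan dissolved in DMSO, absorbance 540 nm. Viability as percent of untreated cells; three wells per treatment.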

[3] = system: Trypanosoma cruzi; assay: Antitrypanosomal activity against amastigote stage of Trypanosoma cruzi CA-I/72 infected in mouse C2C12 cells at 10 uM measured after 3 days by DAPI staining-based assay relative to control; assay type: functional; conditions: CA-I/72, C2C12, 72 h
Outline: (§4)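 T. cruzi CA-I/72 trypomastigotes harvested from infected C2C12 myocytes 7 days post-infection, mixed with C2C12 cells (1:15 host:parasite), treated immediately with serially diluted compound; 3 days incubation, paraformaldehyde fixation, DAPI staining, automated high-content imaging. Activity normalized to untreated wells and 10 uM benznidazole; host viability as C2C12 count relative to untreated wells.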

[4] = target: Cruzipain (Trypanosoma cruzi) (UniProt P25779); assay: Inhibition of Trypanosoma cruzi cruzain at 100 uM pre-incubated for 10 mins followed by addition of Z-Phe-Arg-aminomethylcoumarin as substrate measured after 5 mins by spectrofluorimetry; outline: as §1
[5] = system: Trypanosoma cruzi; assay: Antitrypanosomal activity against trypomastigote stage of Trypanosoma cruzi Y at 25 uM measured after 24 hrs using propidium iodide by neubauer chamber method relative to control; assay type: functional
Outline: (§5)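 Y strain trypomastigotes from LLC-MK2 culture supernatant, 4.0 × 10^5 per well, exposed to five compound concentrations (DMSO solutions) for 24 h at 37 °C, 5% CO2; propidium iodide 400 ng/mL for 5 min, then viable motile parasites counted in a Neubauer chamber. Percent inhibition versus untreated cultures.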

[6] = system: Trypanosoma cruzi; assay: Antitrypanosomal activity against amastigote stage of Trypanosoma cruzi CA-I/72 infected in mouse C2C12 cells measured after 3 days by DAPI staining-based assay; assay type: functional, organism-based; conditions: CA-I/72, C2C12, 72 h; outline: as §4
[7] = target: Cruzipain (Trypanosoma cruzi) (UniProt P25779); assay: Inhibition of Trypanosoma cruzi cruzain at 6.25 uM using Z-Phe-Arg-aminomethylcoumarin as substrate measured after 5 mins in presence of 0.1% triton by spectrofluorimetry; outline: as §1
[8] = target: Cruzipain (Trypanosoma cruzi, UniProt P25779); assay: Inhibition of Trypanosoma cruzi cruzain using Z-Phe-Arg-aminomethylcoumarin as substrate measured after 5 mins by spectrofluorimetry
Sequence of Cruzipain (P25779 whole entry): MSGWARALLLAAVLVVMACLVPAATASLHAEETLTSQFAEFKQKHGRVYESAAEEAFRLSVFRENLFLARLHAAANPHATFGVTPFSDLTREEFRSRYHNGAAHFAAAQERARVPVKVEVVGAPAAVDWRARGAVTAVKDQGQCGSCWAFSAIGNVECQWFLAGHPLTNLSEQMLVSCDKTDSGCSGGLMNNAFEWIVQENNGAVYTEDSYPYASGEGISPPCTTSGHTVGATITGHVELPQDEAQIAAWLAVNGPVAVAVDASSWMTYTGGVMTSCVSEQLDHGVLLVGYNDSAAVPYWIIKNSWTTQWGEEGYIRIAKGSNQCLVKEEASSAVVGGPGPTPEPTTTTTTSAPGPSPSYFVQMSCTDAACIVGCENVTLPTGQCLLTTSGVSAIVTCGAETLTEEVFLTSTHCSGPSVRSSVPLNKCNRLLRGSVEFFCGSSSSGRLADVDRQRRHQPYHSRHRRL
Outline: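 IC50 for cruzain: 10 min enzyme–compound pre-incubation, then 0.5 nM cruzain with 2.5 uM Z-FR-AMC in 0.1 M sodium acetate pH 5.5, 0.1 mM beta-mercaptoethanol, 0.01% Triton X-100, fluorescence over 5 min; at least nine compound concentrations in triplicate, two independent experiments, curves fitted for IC50.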

[9] = target: Cruzipain (Trypanosoma cruzi) (UniProt P25779); assay: Inhibition of Trypanosoma cruzi cruzain at 6.25 uM using Z-Phe-Arg-aminomethylcoumarin as substrate measured after 5 mins in presence of 0.01% triton by spectrofluorimetry; outline: as §1
[10] = target: Cruzipain (Trypanosoma cruzi) (UniProt P25779); assay: Inhibition of Trypanosoma cruzi cruzain at 100 uM using Z-Phe-Arg-aminomethylcoumarin as substrate measured after 5 mins in presence of 0.1% triton by spectrofluorimetry; outline: as §1
[11] = target: Cruzipain (Trypanosoma cruzi) (UniProt P25779); assay: Inhibition of Trypanosoma cruzi cruzain at 100 uM using Z-Phe-Arg-aminomethylcoumarin as substrate measured after 5 mins in presence of 0.01% triton by spectrofluorimetry; outline: as §1
[12] = system: J774; assay: as §2; assay type: cell-based; conditions: j774, 24 h, 10 µM; outline: as §3
[13] = target: Cruzipain (Trypanosoma cruzi) (UniProt P25779); assay: Inhibition of Trypanosoma cruzi cruzain at 25 uM pre-incubated for 10 mins followed by addition of Z-Phe-Arg-aminomethylcoumarin as substrate measured after 5 mins by spectrofluorimetry; outline: as §1
[14] = target: Cruzipain (Trypanosoma cruzi) (UniProt P25779); assay: Inhibition of Trypanosoma cruzi cruzain at 25 uM using Z-Phe-Arg-aminomethylcoumarin as substrate measured after 5 mins by spectrofluorimetry; outline: as §1
[15] = target: Cruzipain (Trypanosoma cruzi) (UniProt P25779); assay: Inhibition of Trypanosoma cruzi cruzain at 50 uM using Z-Phe-Arg-aminomethylcoumarin as substrate measured after 5 mins in presence of 0.1% triton by spectrofluorimetry; outline: as §1
[16] = target: Cruzipain (Trypanosoma cruzi) (UniProt P25779); assay: Inhibition of Trypanosoma cruzi cruzain at 50 uM using Z-Phe-Arg-aminomethylcoumarin as substrate measured after 5 mins in presence of BSA by spectrofluorimetry
Outline: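 Cruzain aggregation test: compound pre-incubated with 2 mg/mL BSA, then cruzain (0.5 nM) activity on 2.5 uM Z-FR-AMC in 0.1 M sodium acetate pH 5.5, 0.1 mM beta-mercaptoethanol, 0.01% Triton X-100, monitored 5 min by fluorescence; inhibition from initial rate against DMSO control.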

[17] = target: Cruzipain (Trypanosoma cruzi) (UniProt P25779); assay: Inhibition of Trypanosoma cruzi cruzain at 50 uM using Z-Phe-Arg-aminomethylcoumarin as substrate measured after 5 mins in presence of 0.01% triton by spectrofluorimetry; outline: as §1
[18] = target: Cruzipain (Trypanosoma cruzi) (UniProt P25779); assay: Inhibition of Trypanosoma cruzi cruzain at 50 uM using Z-Phe-Arg-aminomethylcoumarin as substrate measured after 5 mins by spectrofluorimetry; outline: as §1
[19] = system: Trypanosoma cruzi; assay: Antitrypanosomal activity against trypomastigote stage of Trypanosoma cruzi Y measured after 24 hrs using propidium iodide by neubauer chamber method; assay type: functional, organism-based; outline: as §5
[20] = target: Cruzipain (Trypanosoma cruzi) (UniProt P25779); assay: Inhibition of Trypanosoma cruzi cruzain at 50 uM pre-incubated for 10 mins followed by addition of Z-Phe-Arg-aminomethylcoumarin as substrate measured after 5 mins by spectrofluorimetry; outline: as §1

Sequence of Cruzipain (Trypanosoma cruzi) (P25779 123-467 limits assumed): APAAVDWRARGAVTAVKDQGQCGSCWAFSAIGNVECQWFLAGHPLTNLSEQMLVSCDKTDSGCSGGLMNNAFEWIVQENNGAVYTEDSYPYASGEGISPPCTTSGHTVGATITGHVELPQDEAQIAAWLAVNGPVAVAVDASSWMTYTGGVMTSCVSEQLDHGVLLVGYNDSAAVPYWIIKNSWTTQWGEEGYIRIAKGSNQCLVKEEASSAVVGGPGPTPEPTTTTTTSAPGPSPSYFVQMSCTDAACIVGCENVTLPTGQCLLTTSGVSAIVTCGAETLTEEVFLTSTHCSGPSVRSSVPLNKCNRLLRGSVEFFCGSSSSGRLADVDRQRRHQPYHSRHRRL

Structure (SMILES) | inhibition [1] | inhibition at 10 µM [3] | inhibition [4] | inhibition at 25 µM [5] | also measured
CC(C)OC(=O)c1c(/N=c2\scc(-c3ccccc3)n2-c2ccccc2)sc2c1CCCC2 | 13% | 59.5% | 25% | 4.5% | viability at 24 h, 10 µM [2]: > 50%; IC50 [6]: 6.03 µM
C=CCN1C(=O)CS/C1=N\c1sc2c(c1C(=O)OCC)CCCC2 | 23% | 17% | 40% | 4.5% | –
C=CCn1c(-c2ccccc2)cs/c1=N\c1sc2c(c1C(=O)OC(C)C)CCCC2 | 29% | 36% | 67% | 6.1% | –
O=C(Cn1ccnc1[N+](=O)[O-])NCc1ccccc1 [BENZNIDAZOLE] | – | 94.5% | – | 100% | IC50 [6]: 1.17 µM
CC(C)OC(=O)c1c(NC(=S)Nc2ccccc2)sc2c1CCCC2 | 43% | 59.6% | 74% | 5.8% | viability at 24 h, 10 µM [2]: > 50%; IC50 [6]: 8.78 µM
C=CCn1c(-c2ccccc2)cs/c1=N\c1sc2c(c1C(=O)OCC)CCCC2 | 87% | 53.1% | 97% | 5.1% | inhibition [7]: 55%; viability at 24 h, 10 µM [2]: > 50%; IC50 [8]: 2.4 µM; IC50 [6]: 9.7 µM; inhibition [9]: 62%
CCOC(=O)c1c(/N=C2\SCC(=O)N2c2ccccc2)sc2c1CCCC2 | 0% | 20.1% | 17% | 3.2% | –
C=CCNC(=S)Nc1sc2c(c1C(=O)OC(C)C)CCCC2 | 29% | 37.8% | 34% | 15.1% | –
CCOC(=O)c1c(/N=C2\SC(CC(=O)O)C(=O)N2c2ccccc2)sc2c1CCCC2 (stereo not given) | 66% | 37.4% | 86% | 6.4% | inhibition [10]: 18%; IC50 [8]: 121 µM; inhibition [11]: 5.4%
C=CCn1c(C)c(C(=O)OCC)s/c1=N\c1sc2c(c1C(=O)OCC)CCCC2 | 34% | 18.3% | 82% | 7.1% | inhibition [10]: 29%; IC50 [8]: 85 µM; inhibition [11]: 33%
C=CCNC(=S)Nc1sc2c(c1C(=O)OCC)CCCC2 | 29% | 11.9% | 41% | 11.9% | –
CCOC(=O)c1c(NC(=S)Nc2ccccc2)sc2c1CCCC2 | 12% | 47% | 4% | 1.6% | –
CC(C)OC(=O)c1c(/N=C2\SC(CC(=O)O)C(=O)N2c2ccccc2)sc2c1CCCC2 (stereo not given) | 32% | 43.5% | 77% | 6.4% | –
CC(C)OC(=O)c1c(/N=C2\SCC(=O)N2c2ccccc2)sc2c1CCCC2 | 33% | 39.4% | 72% | 27% | Activity [12]: Toxic; IC50 [6]: 6.96 µM
C=CCn1c(C)c(C(=O)OCC)s/c1=N\c1sc2c(c1C(=O)OC(C)C)CCCC2 | – | 39.2% | – | 6.7% | inhibition [13]: 71%; inhibition [14]: 38%
C=CCN1C(=O)C(C(=O)OCC)S/C1=N\c1sc2c(c1C(=O)OCC)CCCC2 (stereo not given) | 18% | 30% | 59% | 16.7% | –
CCOC(=O)c1c(/N=C2\SC(C(=O)OCC)C(=O)N2c2ccccc2)sc2c1CCCC2 (stereo not given) | 46% | 0.43% | 66% | 9% | –
C=CCN1C(=O)C(CC(=O)O)S/C1=N\c1sc2c(c1C(=O)OCC)CCCC2 (stereo not given) | 64% | 13.8% | 89% | 5.1% | inhibition [15]: 44%; inhibition [16]: 42%; IC50 [8]: 50 µM; inhibition [17]: 47%; inhibition [18]: 50%
C=CCN1C(=O)CS/C1=N\c1sc2c(c1C(=O)OC(C)C)CCCC2 | 45% | 4.03% | 70% | 84.1% | IC50 [19]: 10.3 µM
C=CCN1C(=O)C(CC(=O)O)S/C1=N\c1sc2c(c1C(=O)OC(C)C)CCCC2 (stereo not given) | 52% | 47.2% | 80% | 7.7% | inhibition [10]: 52.7%; IC50 [8]: 111 µM; inhibition [11]: 53%
CCOC(=O)c1c(/N=c2\scc(-c3ccccc3)n2-c2ccccc2)sc2c1CCCC2 | – | 23.6% | – | 5.8% | inhibition [18]: 16%; inhibition [20]: 40%
CC(C)C[C@H](NC(=O)[C@H]1O[C@@H]1C(=O)O)C(=O)NCCCCN=C(N)N [E-64] | – | – | – | – | IC50 [8]: 0.4 µM
